Source: ChEMBL document CHEMBL3046303, “Nematotoxic phenolic compounds from Melia azedarach against Meloidogyne incognita” (J Agric Food Chem, 2012)
In brackets after ≈: the same amount, converted by molar mass. Activity calls are given as the source filed them. The rule behind the calls is not given here.

Assays:
Format in all cases: functional, organism-based
Meloidogyne incognita [1] = assay: Nematotoxic activity against freshly hatched Meloidogyne incognita J2 (root-knot nematode) isolated from tomato roots assessed as induction of nematode paralysis measured 24 hr after immersion in compound test solutions
Procedure, shortened: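 Freshly hatched (24 h) J2 extracted from tomato roots; 25 J2 per well in 96-well plates, kept in the dark at 28 °C. Motile or paralyzed J2 were scored under an inverted microscope at 40×. Paralysis was corrected for the water control (Schneider-Orelli). EC50 was fitted by log-logistic regression on the mean of five replicates; experiments were run twice.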

Meloidogyne incognita [2] = assay: Nematotoxic activity against Meloidogyne incognita (root-knot nematode)
Procedure, shortened: (§1)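 Freshly hatched J2 (24 h old), extracted from tomato roots, were exposed to test solutions at 25 J2 per well. Plates were kept in the dark at 28 °C with water and solvent-carrier controls. Nematodes were scored under an inverted microscope (40×) as motile or paralyzed. Paralysis was corrected for the water control by the Schneider-Orelli formula. EC50 came from log-logistic regression. Experiments were run twice.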

Meloidogyne incognita [3] = assay: Nematotoxic activity against freshly hatched Meloidogyne incognita J2 (root-knot nematode) isolated from tomato roots assessed as induction of nematode paralysis at 1000 ug/mL measured 24 hr after immersion in compound test solutions; procedure, shortened: as §1
Meloidogyne incognita [4] = assay: Nematotoxic activity against freshly hatched Meloidogyne incognita J2 (root-knot nematode) isolated from tomato roots assessed as induction of microscopic damages in nematode body measured 24 hr after immersion in compound test solutions

Row | SMILES | EC50 (Meloidogyne incognita [1]) [µg/mL] | other results
1 | O=C(O)c1ccc(O)cc1 [PARABEN] | 871 (≈ 6.31 mM) | –
2 | O=C(O)CC(O)C(=O)O (stereo not given) [MALIC ACID] | > 1000 | –
3 | CCCCCCCCCCCCCCCC(=O)O [PALMITIC ACID] | – | EC50 (Meloidogyne incognita [2]): 38.3 µg/mL (≈ 0.149 mM)
4 | Cc1ccc(C=O)o1 [5-METHYLFURFURAL] | – | EC50 (Meloidogyne incognita [2]): 45.7 µg/mL (≈ 0.415 mM)
5 | C[C@@H]1O[C@@H](OC[C@H]2O[C@@H](Oc3c(-c4ccc(O)c(O)c4)oc4cc(O)cc(O)c4c3=O)[C@H](O)[C@@H](O)[C@@H]2O)[C@H](O)[C@H](O)[C@H]1O [RUTIN] | > 1000 | –
6 | O=C(/C=C/c1ccc(O)c(O)c1)O[C@@H]1C[C@](O)(C(=O)O)C[C@@H](O)[C@H]1O [CHLOROGENIC ACID] | > 1000 | –
7 | COc1cc(C(=O)O)ccc1O [VANILLIC ACID] | > 1000 | –
8 | O=C(O)c1ccc2ccccc2c1 [BETA-NAPHTOIC ACID] | > 1000 | –
9 | O=Cc1ccc(CO)o1 [AES-103] | – | EC50 (Meloidogyne incognita [2]): 8.5 µg/mL (≈ 0.0674 mM)
10 | O=C(O)/C=C/c1ccc(O)c(O)c1 [CAFFEIC ACID] | > 1000 | Activity (Meloidogyne incognita [3]): inactive
11 | O=C(O)c1ccc(O)c(O)c1 [PROTOCATECHUIC ACID] | > 1000 | –
12 | O=C(O)c1ccccc1 [BENZOIC ACID] | 501 (≈ 4.1 mM) | –
13 | O=C(O)c1ccccc1O [SALICYLIC ACID] | 379 (≈ 2.74 mM) | Activity (Meloidogyne incognita [3]): Active; LC50 (Meloidogyne incognita [2]): 46 µg/mL (≈ 0.333 mM)
14 | O=Cc1ccco1 [FURFURAL] | – | Activity (Meloidogyne incognita [4]): Active; EC50 (Meloidogyne incognita [2]): 41.1 µg/mL (≈ 0.428 mM)
15 | COc1cc(/C=C/C(=O)O)ccc1O [FERULATE] | > 1000 | –
16 | Oc1cc(O)c2c(c1)OC(c1ccc(O)c(O)c1)C(O)C2 (stereo not given) [CATECHIN] | > 1000 | –
17 | Oc1cc(O)c2c(c1)O[C@@H](c1ccc(O)c(O)c1)[C@@H](O)C2 [(+)-EPICATECHIN] | > 1000 | –
18 | O=C(O)/C=C/c1ccc(O)cc1 [COUMARIC ACID] | 840 (≈ 5.12 mM) | –
19 | CCCCCC(=O)O [HEXANOATE] | – | EC50 (Meloidogyne incognita [2]): 38.3 µg/mL (≈ 0.33 mM)
20 | O=C(O)c1cc(O)c(O)c(O)c1 [GALLIC ACID] | > 1000 | –
21 | O=C(O)c1cccnc1 [NIACIN] | 1730 (≈ 14.1 mM) | –
